High-throughput results deposited in PubChem by The Scripps Research Institute Molecular Screening Center.
GPR7 antag – antagonists of human GPR7 (neuropeptides B/W receptor 1); inhibition, % at 4.4 µM; GPR7-expressing cells, fluorescence antagonist assay; 1.1% of 290,000 active; P48145; in the data active = inhibition above about 16%, passing the limit was not always enough;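 note: cells stimulated with the agonist NPW; 0% = agonist with vehicle and 100% = vehicle without agonist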
Target sequence (P48145 whole entry, looked up): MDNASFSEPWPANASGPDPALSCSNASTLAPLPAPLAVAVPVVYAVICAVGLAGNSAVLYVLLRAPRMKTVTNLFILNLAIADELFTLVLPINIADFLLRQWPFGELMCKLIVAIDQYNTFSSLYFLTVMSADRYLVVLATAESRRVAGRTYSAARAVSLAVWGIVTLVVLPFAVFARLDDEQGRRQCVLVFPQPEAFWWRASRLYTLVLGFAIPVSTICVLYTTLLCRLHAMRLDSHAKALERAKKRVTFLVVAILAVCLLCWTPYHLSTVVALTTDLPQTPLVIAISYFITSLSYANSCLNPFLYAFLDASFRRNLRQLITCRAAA
CHO parental Ca – counter-screen: ATP calcium response change in parental CHO cells. parental CHO-K1, ATP-induced calcium, Fluo-8 fluorescence. inhibition, % at 5.6 µM. 0.63% of 330,000 active;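 active = inhibition above that plate's mean sample inhibition plus 3 SD, cut at about 26% in these data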;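 note: 0% = ATP-challenged DMSO wells and 100% = DMSO wells without ATP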
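Assay system – parental CHO cells · Reagent – ATP stimulus · Detection – intracellular calcium via Fluo-8 no-wash fluorescent dye · Evaluation – percent inhibition of ATP-evoked calcium rise, normalized to controls · Controls – ATP wells versus no-ATP DMSO wells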
OX1R antag-1 – blocks the human orexin 1 receptor | O43613 | AID 485270 | OX1R-expressing cells, FRET antagonist read-out | 1.8% of 330,000 active | inhibition, % at 6.6 µM; in the data active = inhibition mostly above about 38%, no sharp cut-off; inactive = mostly below about 40%;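 note: 0% = agonist challenge alone and 100% = reference antagonist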
TAAR1 antagonist – antagonists of human TAAR1; Q96RJ0; CHO RD-HGA16 TAAR1, Fluo-8 calcium fluorescence, antagonist; inhibition, % at 3 µM; 1.5% of 360,000 active; AID 624466;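 active = inhibition above a per-plate cutoff, the mean inhibition of test compounds on that plate plus 3 SD, cut at about 49% in these data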;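 note: 0% = DMSO plus EC80 beta-PEA response and 100% = DMSO alone without agonist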
Target sequence (Q96RJ0 whole entry, looked up): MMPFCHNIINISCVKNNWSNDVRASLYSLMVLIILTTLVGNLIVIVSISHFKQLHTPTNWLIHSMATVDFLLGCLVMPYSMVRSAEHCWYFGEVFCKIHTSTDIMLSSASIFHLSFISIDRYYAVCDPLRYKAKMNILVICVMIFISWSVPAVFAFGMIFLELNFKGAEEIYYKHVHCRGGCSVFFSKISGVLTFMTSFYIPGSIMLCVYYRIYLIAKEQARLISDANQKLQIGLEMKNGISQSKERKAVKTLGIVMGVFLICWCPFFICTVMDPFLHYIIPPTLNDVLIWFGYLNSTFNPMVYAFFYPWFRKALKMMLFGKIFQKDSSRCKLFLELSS
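Test system: hTAAR1-expressing CHO RD-HGA16 cells, Gα16-coupled; Probe or stimulus: EC80 β-phenethylamine stimulus; Compound dosing: single nominal final test compound concentration of 3 µM; Timing: 140 s kinetic read after compound, 140 s after agonist; Signal: Fluo-8 calcium-sensitive fluorescence; Measure: % inhibition of agonist calcium response; Controls: DMSO and EC80 PEA controls.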
OX1R antag-2 – blocks the human orexin 1 receptor | 0.43% of 330,000 active | inhibition, % at 5 µM | CHO/OX1R cells, Fluo-8 calcium fluorescence, orexin A;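 active = inhibition above its plate's threshold, mean inhibition of all tested compounds on the plate plus 3 SD, cut at about 37% in these data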;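 note: 0% = orexin A challenge wells and 100% = SB-334867-A antagonist wells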
TAAR1 ag – human TAAR1 agonism; 0.99% of 360,000 active; activation, % at 3 µM; CHO RD-HGA16 TAAR1, Fluo-8 calcium fluorescence; vehicle wells 0%, saturating PEA agonist 100%; Q96RJ0; AID 624467;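 active = activation above the mean activation of all test compounds in the run plus 3 SD, cut at about 38% in these data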
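Test system: RD-HGA16 (CHO) cells co-expressing Gα16 and hTAAR1; dosing: one-point dosing at 3 µM (nominal); timing: 17-24 h seeding, 75 min 37 °C dye, 30 min RT; signal: kinetic Fluo-8 calcium fluorescence; read-out basis: % activation relative to PEA EC100 response; controls: DMSO and PEA EC100; replicates: n 1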
nonsel antag count – nonselective antagonism, TAAR1 counter-screen. shares compounds with TAAR1 antagonist. AID 651780. 77% of 2,400 active. counterscreen cell line, calcium fluorescence, antagonist mode. inhibition, % at 3 µM; in the data active = inhibition above about 22%;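 note: CHO-Ga16 host cells stimulated with ATP at an EC80 level; 0% = agonist EC80 plus vehicle and 100% = vehicle without agonist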
TAAR1 ant conf – human TAAR1 antagonism, confirmed | shares compounds with TAAR1 antagonist | TAAR1-expressing cells, fluorescence antagonist read-out | inhibition, % at 3 µM | 40% of 2,400 active | AID 651785; in the data active = inhibition above about 49%;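 note: CHO-Ga16 host cells challenged with agonist PEA near its EC80; 0% = agonist at EC80 plus vehicle and 100% = vehicle with no agonist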
Ga16 ag counter – counter-screen for TAAR1 antagonists: nonselective Ga16 agonists; shares compounds with TAAR1 antagonist; Ga16-expressing cells, calcium fluorescence, agonist counterscreen; activation, % at 3 µM; 18% of 2,400 active; in the data active = activation above about 12%;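 note: 0% = vehicle wells and 100% = saturating stimulus response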
TAAR1 ag counter – activates human TAAR1 in antagonist counter-screen; activation, % at 3 µM; 2% of 2,400 active; AID 651955; hTAAR1 cell line, fluorescence activation, agonist mode; shares compounds with TAAR1 antagonist; in the data active = activation above about 37%;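 note: CHO cells stably expressing TAAR1 with calcium dye readout; 0% = DMSO vehicle and 100% = full agonist response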
* = called active by the depositor; nt = no result shown. Compounds with a hit are over-represented: about 4.6% of the library has one in this group of screens.

SMILES	GPR7 antag	CHO parental Ca	OX1R antag-1	TAAR1 antagonist	OX1R antag-2	TAAR1 ag	nonsel antag count	TAAR1 ant conf	Ga16 ag counter	TAAR1 ag counter
Cc1ccccc1NC(=O)CCN1C(=O)CSC1=O	-12	-12	8	106*	-16	-2	-6	-6	3	5
O=C(Cn1cnc2ccccc2c1=O)N1CCN(c2ccc(F)cc2)CC1	-7	1	13	4	-27	8	nt	nt	nt	nt
Cc1cccc(NC(=O)C2CCN(S(=O)(=O)c3c(C)c(C)cc(C)c3C)CC2)n1	nt	-37	10	78*	-19	0	24*	50*	5	7
C[C@H](CO)N1C[C@H](C)[C@@H](CN(C)C(=O)Nc2ccc3c(c2)OCO3)Oc2c(NC(=O)Nc3ccc4c(c3)OCO4)cccc2C1=O	nt	-3	-1	69*	-10	24	31*	53*	9	9
O=C(Nc1ccc(-c2nc3ccccc3[nH]2)cc1)c1ccccc1NS(=O)(=O)c1ccc(F)cc1	-10	-7	53*	78*	-15	9	42*	46	6	-1
COC(=O)c1c(-c2ccc(OC)cc2)oc2ccc(-c3cc(OC)c(OC)c(OC)c3)cc12	nt	-16	5	58*	-18	7	14	32	3	9
CC(C)N1CC(O)=C(c2nc3ccccc3[nH]2)C1=N	12	4	5	11	-5	0	nt	nt	nt	nt
COc1ccc(N2CCN(C(=O)COC(=O)c3oc4ccc(OC)cc4c3C)CC2)cc1	nt	18	9	69*	-7	14	42*	57*	11	9
COc1cc(OC)cc(C(=O)Nc2cccc(-c3ccc(N4CCOCC4)nn3)c2)c1	nt	-12	5	55*	-26	11	35*	39	6	8
COc1ccc(CCCC(=O)NCCc2ccccc2)cc1	-1	nt	nt	-15	nt	-1	nt	nt	nt	nt
CCOc1ccc(-c2c(C)sc3nc[nH]c(=O)c23)cc1	-13	-1	15	76*	-10	14	26*	47	8	7
COc1cc(NC(=O)c2nnn(Cc3ccc(SC)cc3)c2N)cc(OC)c1	13	15	19	41	15	8	nt	nt	nt	nt
Cc1ccc(Nc2cccccc2=O)cc1	-8	-8	11	-1	-8	10	nt	nt	nt	nt
COc1cc(C(=O)NCCOc2cccc3cccnc23)cc(OC)c1OC	-13	2	18	74*	-18	20	34*	55*	11	12
Cc1ccc(NC(=O)c2cc3c(CO)cnc(C)c3oc2=Nc2cccc(C(N)=O)c2)cc1	-8	-17	11	-22	-11	2	nt	nt	nt	nt
O=C(CSCc1ccc(F)cc1)NCc1ccc(F)cc1	-5	-7	9	-3	-7	1	nt	nt	nt	nt
CC(C)Nc1ccc(Nc2ccnc3cc4ccccc4cc23)cc1	6	-5	38	1	-11	1	nt	nt	nt	nt
CN(C)C1=NC[C@H](Cc2ccccc2)N1CCC1CCCC1	nt	-15	20	8	-20	6	nt	nt	nt	nt
COC(=O)C(c1ccccc1)C(CC(=O)c1ccccc1)c1ccccc1 (centres undefined)	nt	nt	nt	76*	nt	-1	14	32	2	-1
CC(=O)c1cccc(NC(=O)c2cccc3c(-c4cccnc4)coc23)c1	nt	nt	nt	75*	nt	17	31*	52*	11	10
Cc1nc2ccccc2c(=O)n1-c1cccc(NC(=O)c2cccs2)c1	nt	-13	24	-28	-19	-1	nt	nt	nt	nt
Cc1cc(N2CCCC2)c(C)cc1C=O	-7	3	15	-3	-21	21	nt	nt	nt	nt
COc1ccc(OC)c(NC(=O)C2(C)CCN2Cc2cccc(OC)c2F)c1 (centres undefined)	nt	nt	nt	51*	nt	-1	15	30	1	-1
Cc1sc2ncnc(N3CCC(C(=O)Nc4cc(Cl)ccc4Cl)CC3)c2c1C	nt	-19	36	63*	-34	1	30*	42	3	0
COc1ccc2[nH]c(=O)c(CN(CC3CCCO3)S(=O)(=O)c3ccccc3F)cc2c1 (centres undefined)	-12	-24	24	63*	-29	23	26*	43	10	17
COc1ccc(CCN(C)C(=O)c2cc(S(=O)(=O)NCc3ccccc3)ccc2C)cc1OC	nt	-24	31	-25	-30	4	nt	nt	nt	nt
COc1cccc(/C=C2\SC(=S)N(CCCC(=O)N3CCCCC3CCO)C2=O)c1 (centres undefined)	-18	-39	1	55*	-31	7	29*	28	12*	7
CS(=O)(=O)N1CCc2cc(C(=O)Nc3ccccc3Cl)ccc21	-10	-8	12	-2	-16	0	nt	nt	nt	nt
